The record followed here is ChEMBL document CHEMBL1124520, “New kelatorphan-related inhibitors of enkephalin metabolism: improved antinociceptive properties” (J Med Chem, 1989).

A short description of assay [1]: Inhibition of dipeptidyl amino peptidase activity in rat brain with 10 nM [3H]Leu-enkephalin as substrate. Format: tissue-based. The essentials: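 Membrane-bound dipeptidylaminopeptidase purified from rat brain. Preincubated 15 min at 25 °C in 50 mM Tris-HCl with or without inhibitor. […] IC50 by log-probit over five inhibitor concentrations; mean ± SEM, three independent experiments.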

The target in assay [2] is T1, Neprilysin (Oryctolagus cuniculus, UniProt P08049).
T1 sequence (P08049 whole entry): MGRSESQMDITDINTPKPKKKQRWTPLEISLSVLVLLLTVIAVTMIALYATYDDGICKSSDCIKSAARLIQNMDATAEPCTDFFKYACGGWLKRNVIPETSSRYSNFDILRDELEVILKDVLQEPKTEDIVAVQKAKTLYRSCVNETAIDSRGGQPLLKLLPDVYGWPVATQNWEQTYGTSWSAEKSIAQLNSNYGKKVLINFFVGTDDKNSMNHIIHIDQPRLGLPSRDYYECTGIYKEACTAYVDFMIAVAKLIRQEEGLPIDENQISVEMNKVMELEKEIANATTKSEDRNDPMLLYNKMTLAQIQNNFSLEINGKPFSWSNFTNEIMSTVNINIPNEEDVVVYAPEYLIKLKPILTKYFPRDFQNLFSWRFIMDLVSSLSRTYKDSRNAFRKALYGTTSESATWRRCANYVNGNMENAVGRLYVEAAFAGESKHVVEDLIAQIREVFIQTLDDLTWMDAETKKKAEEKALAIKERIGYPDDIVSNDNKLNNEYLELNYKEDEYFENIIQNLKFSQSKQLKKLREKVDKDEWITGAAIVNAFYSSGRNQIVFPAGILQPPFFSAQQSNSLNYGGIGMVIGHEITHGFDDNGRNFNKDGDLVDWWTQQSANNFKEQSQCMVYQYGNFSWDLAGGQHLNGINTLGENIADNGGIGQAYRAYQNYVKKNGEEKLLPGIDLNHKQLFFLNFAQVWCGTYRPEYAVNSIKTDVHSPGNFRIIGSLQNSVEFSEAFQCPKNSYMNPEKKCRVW
Description: Inhibition of neutral endopeptidase activity in rabbit kidney with 20 nM [3H]D-Ala2-Leu-enkephalin as substrate. Put shortly: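 NEP purified to homogeneity from rabbit kidney, 1 pmol/100 μL final, preincubated 15 min at 25 °C in 50 mM Tris-HCl with or without inhibitor. [3H]-D-Ala2-Leu-enkephalin (Km 30 μM) added at 20 nM final. Reaction stopped at 30 min with 0.5 M HCl; products separated on polystyrene beads. IC50 from log-probit of five concentrations, mean ± SEM of three experiments.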

Assay [3] deals with Mus musculus. Briefly: Analgesic effect when injected intracerebroventricularly at 50 (microg). It counts as functional. The essentials: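 Male Swiss mice (23–25 g), icv dose of 50 μg in 10 μL saline, n = 10 per group. Hot plate at 55 ± 0.5 °C; jump latency read 15 min after injection, cutoff 240 s. Compared with vehicle controls by ANOVA and Bonferroni test. % analgesia = (experimental − control latency)/(240 s − control latency).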

Assay [4] deals with T2, Aminopeptidase N (Sus scrofa, UniProt P15145).
T2 sequence (P15145 whole entry): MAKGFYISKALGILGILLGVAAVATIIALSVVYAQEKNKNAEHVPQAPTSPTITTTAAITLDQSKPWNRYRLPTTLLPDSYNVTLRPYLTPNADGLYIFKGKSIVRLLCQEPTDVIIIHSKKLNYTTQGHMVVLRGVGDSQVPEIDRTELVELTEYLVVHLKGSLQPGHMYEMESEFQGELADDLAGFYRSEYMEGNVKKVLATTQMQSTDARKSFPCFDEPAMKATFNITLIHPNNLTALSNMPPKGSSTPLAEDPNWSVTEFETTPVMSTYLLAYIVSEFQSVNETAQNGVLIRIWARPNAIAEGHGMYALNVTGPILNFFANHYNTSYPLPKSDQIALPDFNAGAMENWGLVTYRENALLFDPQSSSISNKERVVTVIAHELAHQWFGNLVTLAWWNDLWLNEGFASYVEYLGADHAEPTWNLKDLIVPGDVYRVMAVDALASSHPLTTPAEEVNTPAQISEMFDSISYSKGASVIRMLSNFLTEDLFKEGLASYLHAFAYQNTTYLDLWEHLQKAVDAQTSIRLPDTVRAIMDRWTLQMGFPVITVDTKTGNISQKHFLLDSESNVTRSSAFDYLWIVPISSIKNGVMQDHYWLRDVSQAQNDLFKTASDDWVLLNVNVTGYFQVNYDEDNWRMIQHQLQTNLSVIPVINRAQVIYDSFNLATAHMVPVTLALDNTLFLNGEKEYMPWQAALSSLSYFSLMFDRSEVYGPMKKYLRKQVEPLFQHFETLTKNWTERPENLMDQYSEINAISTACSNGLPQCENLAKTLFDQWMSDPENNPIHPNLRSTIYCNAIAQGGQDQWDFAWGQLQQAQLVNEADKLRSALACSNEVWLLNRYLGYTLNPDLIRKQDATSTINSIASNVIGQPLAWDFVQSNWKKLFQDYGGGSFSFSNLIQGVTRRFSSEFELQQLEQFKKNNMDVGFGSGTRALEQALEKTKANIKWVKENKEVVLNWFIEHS
Description: Inhibition of Aminopeptidase N activity in pig kidney with 10 nM [3H]Leu-enkephalin as substrate. It counts as tissue-based. The essentials: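 Commercial aminopeptidase N, used unpurified. Enzyme preincubated 15 min at 25 °C with or without rising inhibitor concentrations in 50 mM Tris-HCl. [3H]Leu-enkephalin (Km 50 μM) added to 10 nM final. Stopped after 30 min with HCl; tritiated metabolites separated on polystyrene beads. IC50 from log-probit of five concentrations, mean ± SEM of three independent experiments.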

For the molecule `CC(NC(=O)C(CC(=O)NO)Cc1ccccc1)C(C)C(=O)O` (stereo in doubt; 11B), the IC50 came to 17.5 nM in assay [1] and 13 nM in assay [2].

In assay [3], `C[C@H](NC(=O)[C@@H](CC(=O)NO)Cc1ccccc1)C(=O)O` [KELATORPHAN] gave an Analgesia of 50% and a Latency time of 167.2 s.

Take `O=C(O)C[C@H](Cc1ccccc1)NC(=O)[C@@H](CC(=O)NO)Cc1ccccc1` (racemic): the figures for the IC50 in assay [4], in assay [1] and in assay [2] were 22.5 nM, 0.46 nM and 3 nM, respectively. This molecule also returned an Analgesia in assay [3] of 68.2%. For the same molecule, in assay [3], the Latency time was determined as 193.7 s.

As for `O=C(CC(Cc1ccccc1)C(=O)NCC(Cc1ccccc1)C(=O)O)NO` (configuration not stated), the IC50 stood at 71.5 nM in assay [4], 2.5 nM in assay [1] and 1.8 nM in assay [2]. Besides, the Analgesia in assay [3] turned out to be 39.4%. For the same molecule, the Latency time in assay [3] is 151.8 s.

For `O=C(O)C[C@H](NC(=O)[C@@H](CC(=O)NO)Cc1ccccc1)c1ccccc1` (racemic), the figures for the IC50 in assay [4], in assay [1] and in assay [2] were 32.5 nM, 2.6 nM and 2.9 nM, respectively. In assay [3], this molecule yielded an Analgesia of 62.1%. For the same molecule, the Latency time in assay [3] worked out at 184.8 s.

In the case of `O=C(O)CCCCNC(=O)C(CC(=O)NO)Cc1ccccc1` (configuration not stated), the results for the IC50 in assay [4], in assay [1] and in assay [2] were 500 nM, 250 nM and 51.5 nM, respectively.

As to `CC(CC(=O)O)NC(=O)C(CC(=O)NO)Cc1ccccc1` (stereo in doubt; C), the IC50 came to 350 nM in assay [4], 0.9 nM in assay [1] and 1.7 nM in assay [2].

Take `CC(NC(=O)C(CC(=O)NO)Cc1ccccc1)C(C)C(=O)O` (stereo in doubt; 11A): the figures for the IC50 in assay [1] and in assay [2] were 10.5 nM and 26.5 nM, respectively.

Take `O=C(O)CCCNC(=O)C(CC(=O)NO)Cc1ccccc1` (configuration not stated): the half-inhibitory concentration (IC50) in assay [4] was 1500 nM; in assay [1], 150 nM; in assay [2], 27.5 nM.

`CC(CC(=O)O)NC(=O)C(CC(=O)NO)Cc1ccccc1` (stereo in doubt; 6): the IC50 in assay [4] is 445 nM; in assay [1] it was 10 nM; in assay [2], 2 nM. The Analgesia in assay [3] was found to be 20.5%. Further, the Latency time in assay [3] is on record as 124 s.

For `CN(C(=O)C(CC(=O)NO)Cc1ccccc1)C(Cc1ccccc1)C(=O)O` (configuration not stated), the IC50 in assay [4] was determined as 120 nM; in assay [1] it was 2.3 nM; in assay [2] it was 150 nM.

As to `O=C(O)CCNC(=O)C(CC(=O)NO)Cc1ccccc1` (configuration not stated), the values for the IC50 in assay [4], in assay [1] and in assay [2] were 670 nM, 36 nM and 2.4 nM, respectively. Further, the Analgesia in assay [3] is 21.5%. In assay [3], this molecule yielded a Latency time of 125.3 s.

Take `CC(CNC(=O)C(CC(=O)NO)Cc1ccccc1)C(=O)O` (configuration not stated): the values for the IC50 in assay [4], in assay [1] and in assay [2] were 360 nM, 23 nM and 2.3 nM, respectively. This molecule came in with an Analgesia in assay [3] of 46.6%. The molecule further yielded a Latency time in assay [3] of 162.3 s.

In the case of `O=C(O)C[C@H](NC(=O)[C@H](CC(=O)NO)Cc1ccccc1)c1ccccc1`, the IC50 in assay [4] stood at 400 nM; in assay [1] it was 7.2 nM; in assay [2], 3 nM.

The molecule `O=C(CC(Cc1ccccc1)C(=O)NC(Cc1ccccc1)C(=O)O)NO` (configuration not stated) returned an IC50 in assay [4] of 130 nM.

On to `O=C(O)C[C@H](Cc1ccccc1)NC(=O)[C@H](CC(=O)NO)Cc1ccccc1`, for which the figures for the IC50 in assay [4], in assay [1] and in assay [2] were 1430 nM, 28.5 nM and 7.6 nM, respectively.

Turning to `O=C(O)CNC(=O)C(CC(=O)NO)Cc1ccccc1` (configuration not stated), the IC50 worked out at 2000 nM in assay [4] and 21 nM in assay [1].
